Source: PubChem (Johns Hopkins Ion Channel Center)
KCNQ1 pot: potentiates or activates the human KCNQ1 potassium channel | P51787 | CHO-K1 KCNQ1, thallium flux FluxOR fluorescence; hits give high values | B-score at 10 µM | 0.35% of 310,000 active;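 active = fluorescence ratio B-score, a plate-corrected score, at least three library SD, with initial intensity B-score within 5 SD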
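Medium – assay buffer, equal DMSO in all wells · Material – CHO-K1 cell line with stable KCNQ1 potassium channel expression · Signal – kinetic FluxOR thallium fluorescence, 10-s 1-Hz baseline, 110-s post-stimulus read · Compound – single concentration per compound, DMSO matched to controls · Schedule – 37 °C overnight plating, 90-min dark dye load, 20-min compound pretreatment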
hERG protect: compounds protecting human hERG from proarrhythmic drug block; Q12809; CHO-hERG, FluxOR thallium flux, dofetilide IC70 present; activation (rescue from dofetilide block), less the hit threshold, % at 10 µM; 0.51% of 310,000 active; AID 1511;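 active = activation above the mean of controls blocked by dofetilide plus 5 SD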;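 also: thallium influx through hERG after potassium depolarization seen as dye fluorescence rise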
KCNQ1 inh: human KCNQ1 channel inhibition. AID 2642. CHO-K1 KCNQ1, FluxOR thallium flux fluorescence; hits give high values. P51787. B-score at 10 µM. 1.3% of 310,000 active;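 active = compounds whose thallium flux B-score, printed positive for inhibition, exceeds three library SD while starting fluorescence stays within three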;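 also: channel opened by potassium depolarization with thallium stimulus after 20 min compound exposure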
KCNK3 block: human KCNK3 channel inhibition, primary screen. B-score at 10 µM. CHO-KCNK3 thallium flux, FluxOR fluorescence; hits give low values. 0.84% of 340,000 active;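 active = B-score under library mean minus 4 SD, starting fluorescence ratio at most library mean plus 5 SD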;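 also: more negative B-score means stronger inhibition of thallium flux through KCNK3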
KCNK9 inh-1: blocks the human KCNK9 two-pore domain potassium channel. B-score at 10 µM. HEK293 KCNK9, FluxOR thallium flux fluorescence; hits give low values. AID 488922. 1.2% of 310,000 active. Q9NPC2;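 active = ratio B-score over 3 SD below the library mean, with starting fluorescence within 5 SD of its mean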;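 also: negative B-score means less thallium flux so channel inhibition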
Kir21 inh: Kir2.1 (mouse) channel inhibition. P35561. HEK293-Kir2.1, FluxOR thallium flux fluorescence; hits give low values. B-score at 10 µM. 0.85% of 310,000 active;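 active = fluorescence ratio B-score at or below minus 3 SD of library scores, with starting-brightness B-score within 2 SD, cut at about -4.2 in these data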;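 also: channel flux triggered by added potassium and thallium sulfate stimulus; B-score of peak minus minimum fluorescence over baseline after thallium stimulus; more negative B-score means stronger Kir2.1 block with less thallium influx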
Target sequence (P35561 whole entry, looked up): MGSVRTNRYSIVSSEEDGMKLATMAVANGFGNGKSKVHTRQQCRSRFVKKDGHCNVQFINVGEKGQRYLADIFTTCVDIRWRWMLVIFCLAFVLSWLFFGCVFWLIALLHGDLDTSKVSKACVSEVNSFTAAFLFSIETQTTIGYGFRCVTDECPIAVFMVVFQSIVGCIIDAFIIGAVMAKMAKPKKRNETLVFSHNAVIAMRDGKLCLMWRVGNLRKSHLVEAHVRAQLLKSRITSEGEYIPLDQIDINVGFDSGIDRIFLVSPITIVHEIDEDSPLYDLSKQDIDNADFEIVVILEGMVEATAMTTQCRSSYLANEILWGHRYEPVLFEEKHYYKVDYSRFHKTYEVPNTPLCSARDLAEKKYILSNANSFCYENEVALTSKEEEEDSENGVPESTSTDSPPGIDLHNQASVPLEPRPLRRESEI
hERG ctr: hERG (human) inhibition as Kir2.1 counter-screen; shares compounds with Kir21 inh; hERG-expressing cells, thallium flux; inhibition, % at 10 µM; 20% of 320 active; AID 2236;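 also: host cells are CHO cells stably expressing hERG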
KCNK9 inh-2: human KCNK9 off-target activity of Kir2.1 blockers. shares compounds with Kir21 inh. KCNK9-expressing cells, ion flux inhibition. inhibition, % at 10 µM. 5% of 320 active. AID 2329
Kir2-1 patch inh: mouse Kir2.1 inward rectifier channel inhibition | shares compounds with Kir21 inh | Kir2.1 cells, automated patch-clamp current inhibition | inhibition, % at 25 µM | 71% of 320 active
Each line names hits and unclear results; the compound was inactive in the other large screens (follow-up assays come after a bar, where shown). An excerpt weighted towards active compounds, which were near 3.7% of everything screened. Unless noted, no rule for the calls is given here.

CNCCCCOc1ccccc1Cc1ccccc1	Kir21 inh -8.8 (no result: KCNK3 block) | hERG ctr inactive | KCNK9 inh-2 inactive | Kir2-1 patch inh 30%
Cc1cc(OCCOCCNCc2ccccc2)ccc1C(C)C	Kir21 inh -7.8 | hERG ctr 49% | KCNK9 inh-2 inactive | Kir2-1 patch inh 52%
CC(C)O/C(=N\S(=O)(=O)c1ccc(Cl)cc1)c1ccccc1	Kir21 inh -8.3 | hERG ctr inactive | KCNK9 inh-2 inactive | Kir2-1 patch inh 17%
CCN(c1cccc(C)c1)S(=O)(=O)c1ccc2c(c1)NC(=O)CS2	Kir21 inh -5.9 | hERG ctr inactive | KCNK9 inh-2 inactive | Kir2-1 patch inh inactive
CCC(=O)OCc1c(C(F)(F)F)nn(C)c1Sc1ccc(F)cc1	Kir21 inh -8.4 | hERG ctr inactive | KCNK9 inh-2 inactive | Kir2-1 patch inh 31%
CC(=O)c1cccc(NC(=S)NCc2ccccc2)c1	none
CNC(=O)NC(=O)COC(=O)c1ccccc1OCc1ccccc1	hERG protect 8.3
O=C(Nc1ccccc1)Nc1cccc(C(F)(F)F)c1	none
CC(C)[C@H](NS(=O)(=O)c1ccc(Cl)cc1)C(=O)OCC(=O)c1c(N)n(C)c(=O)n(C)c1=O	none (no result: KCNQ1 pot, hERG protect, KCNQ1 inh, KCNK9 inh-1, Kir21 inh)
CCn1c(=O)c(C(=O)NCCc2ccc(Cl)cc2)c(O)c2ccccc21	none
CCOC(=O)c1sc2nc(C)nc(N3CCN(S(=O)(=O)c4ccccc4)CC3)c2c1C	none (no result: KCNQ1 pot, hERG protect, KCNQ1 inh, KCNK9 inh-1, Kir21 inh)
Cc1nc(N2CCN(Cc3ccccc3)CC2)nc2c1C(=O)CC(C)C2 (stereo unspecified)	Kir21 inh -7.1 | hERG ctr inactive | KCNK9 inh-2 inactive | Kir2-1 patch inh 8.9%
COc1ccc(C2CC(=O)Oc3c(C(CCN4CCCCC4)c4ccc(N(C)C)cc4)c(OC)cc(OC)c32)cc1 (stereo unspecified)	none
CN1/C(=C/C(=O)c2nc(S(C)(=O)=O)ncc2Cl)C(C)(C)c2ccccc21	KCNQ1 inh 6
Cc1ccc(Cn2c(=N)n(CC(O)c3ccco3)c3ccccc32)cc1 (stereo unspecified)	Kir21 inh -5
O=C(CN1CCOCC1)Nc1ccccc1Sc1ccccc1	Kir21 inh -6.3
CN(C)C(=O)c1ccccc1Sc1cc(Cl)ccc1Cl	Kir21 inh -6.7 | hERG ctr inactive | KCNK9 inh-2 inactive | Kir2-1 patch inh 20%
CC(O)CNCCCOc1cccc(Oc2ccccc2)c1 (stereo unspecified)	Kir21 inh -7.6 | hERG ctr inactive | KCNK9 inh-2 inactive | Kir2-1 patch inh 77%
CCCCN(Cc1ccco1)S(=O)(=O)c1csc(C(N)=O)c1	Kir21 inh -7.2 | hERG ctr inactive | KCNK9 inh-2 inactive | Kir2-1 patch inh 46%
C=CCC1C=C(Cc2ccccc2)CC(CC=C)N1 (stereo unspecified)	none
Nn1cnnc1SCC(=O)N1CCc2ccccc2C1	none (no result: KCNQ1 pot, hERG protect, KCNQ1 inh, KCNK9 inh-1, Kir21 inh)
CC(C)(c1ccccc1)c1ccc(OCCCNCCO)cc1	Kir21 inh -8.6 | hERG ctr inactive | KCNK9 inh-2 inactive | Kir2-1 patch inh 59%
Cc1ccc(Cn2ccc(NC(=O)c3noc4c3CCc3ccccc3-4)n2)cc1	none
CCOC(=O)c1sc2nc(CC(=O)OC)nc(NCc3ccco3)c2c1C	none
CC1CCCCC1NC(=O)COC(=O)c1ccc2c(c1)OCCO2 (stereo unspecified)	none (no result: KCNQ1 pot, hERG protect, KCNQ1 inh, KCNK9 inh-1, Kir21 inh)
N#CC1=C(SCC(=O)c2cc3ccccc3oc2=O)NC(=O)C(C#N)C12CCCC2 (stereo unspecified)	KCNQ1 inh 7
COc1ccc(F)c(CN(C)CC2CCCN(CCc3ccc(F)cc3)C2)c1 (stereo unspecified)	Kir21 inh -9.75
Cc1ccccc1S(=O)c1ccccc1C(=O)O (stereo unspecified)	none
Brc1csc(C=Nc2ccc3c(c2)OCCOCCOCCOCCO3)c1	none
O=C(c1ccco1)N1CCN(C(=O)c2ccc(-c3ccccc3Cl)o2)CC1	none (no result: KCNQ1 pot, hERG protect, KCNQ1 inh, KCNK9 inh-1, Kir21 inh)
CC(C)CCn1c2ccccc2c2cc(CC(N)=O)ccc21	none | hERG ctr inactive | KCNK9 inh-2 inactive | Kir2-1 patch inh inactive
Oc1c(Cl)cc(Cl)cc1/C=N/Nc1ncc(Br)cn1	none
CCOc1ccc(C(C)=O)cc1CSc1nnnn1-c1ccc(O)cc1	Kir21 inh -8.4 | hERG ctr inactive | KCNK9 inh-2 inactive | Kir2-1 patch inh 24%
CCOC(=O)c1cccc(Nc2ncnc3ccc(C)cc23)c1	Kir21 inh -6 | hERG ctr inactive | KCNK9 inh-2 inactive | Kir2-1 patch inh 32%
Cc1cc(/C=C\c2ccc3cc(N(C)C)ccc3[n+]2C)c(C)n1-c1ccccc1	KCNK3 block -11 (no result: KCNQ1 pot, hERG protect, KCNQ1 inh, KCNK9 inh-1, Kir21 inh)
Cc1ccc(S(=O)(=O)c2n[nH]n3c2nc(=O)c2ccccc23)cc1	hERG protect 8.6
O=S(=O)(c1ccc(F)cc1)N1CCCc2ccccc21	Kir21 inh -6 (no result: KCNK3 block) | hERG ctr inactive | KCNK9 inh-2 inactive | Kir2-1 patch inh 19%
COc1ccc(CNC(=O)CN(C(=O)CCC(=O)Nc2ccccn2)c2cccc(C)c2C)cc1	none
O=S(=O)(c1ccccc1)N1CCCc2ccccc21	Kir21 inh -6.5 (no result: KCNK3 block) | hERG ctr inactive | KCNK9 inh-2 inactive | Kir2-1 patch inh 22%
O=C(NCCCCc1ccccc1)c1cccc(NC(=O)C2CCCC2)c1	none (no result: KCNQ1 pot, hERG protect, KCNQ1 inh, KCNK9 inh-1, Kir21 inh)
Oc1ccc(-c2nccc(-c3ccc(F)cc3)n2)cc1	none
CC(C)NS(=O)(=O)c1ccc(Br)c(C(=O)OC(C)C(=O)NC2CCCCC2C)c1 (stereo unspecified)	none
CC(C)(C)OC(=O)NCCc1nnc(SCc2ccc(Cl)cc2)o1	Kir21 inh -16 | hERG ctr inactive | KCNK9 inh-2 inactive | Kir2-1 patch inh 74%
NCC(O)(c1ccc(Cl)cc1)c1ccc(Cl)cc1	none
c1ccc(NCc2nc3ccccc3n2CCOc2ccccc2)cc1	none
CC(C)(O)c1[nH]c2cc(F)ccc2c1C(C)(C)O	none
COc1ccc(C(=O)COc2cccc(NC(=O)c3ccco3)c2)cc1	none
O=C(N/N=C/c1cc([N+](=O)[O-])ccc1O)c1cc(-c2ccccc2)nc2ccccc12	KCNQ1 inh 7
Cc1ccc(C(C(=O)NC2CCCC2)N(C(=O)c2csnn2)C2CCCC2)o1 (stereo unspecified)	none
O=S1(=O)CCS(=O)(=O)C1c1ccccc1	none
CCOc1ccc(Nc2nc(N)c3ccccc3n2)cc1	Kir21 inh -9.9 | hERG ctr inactive | KCNK9 inh-2 inactive | Kir2-1 patch inh 70%
COc1ccc(Nc2ccnc3ccccc23)cc1	Kir21 inh -15 | hERG ctr inactive | KCNK9 inh-2 inactive | Kir2-1 patch inh 82%
Clc1ccc(CNC2CCN(Cc3ccccc3)CC2)cc1	Kir21 inh -13 | hERG ctr 58% | KCNK9 inh-2 inactive | Kir2-1 patch inh 55%
CC(=O)OC1=C(C#N)Cn2ccc3cccc1c32	Kir21 inh -6.7 (no result: KCNK3 block) | hERG ctr inactive | KCNK9 inh-2 inactive | Kir2-1 patch inh inactive
